Results on 74 sequences are retold here after the array DNA melting data of Ke et al. (doi:10.1101/2024.01.08.574731).

Series [1] is described as follows: folding enthalpy; higher = less favourable; fluorescence melt of hairpins on a sequencing array, two-state fit. As to conditions: sodium 0.088 M. The method, boiled down:
(§1)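 Bootstrapped two-state fits yielded melting temperature and folding enthalpy for library hairpins. Cy3 fluorescence, with annealed Cy3 and quencher oligos, was imaged on a sequenced MiSeq flow cell in 50 mM Na-HEPES pH 8.0, 25 mM NaCl in 2.5 °C steps up to 60 °C, and normalised to pre-quench Cy3 and to control constructs. Four replicates were combined by inverse variance, and fitted temperatures were raised by 9.35 °C to match UV melts.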

Series [2] can be described thus: melting temperature; fluorescence melt of hairpins on a sequencing array, two-state fit, raised by 9.35 °C to match UV melts. As to conditions: sodium 0.088 M. The essentials: as §1

CGGTATCGGAAACGACCG (((..(((....)))))): the folding enthalpy in series [1] was -27.8 kcal/mol. Also, the Tm in series [2] is 36.3 °C.
The matching figures for CGGTCCGGAAACGGCCG (((.(((....)))))): -26.7 kcal/mol and 57.6 °C.
The matching figures for CGGTCGGAAACGAAACCG ((((((....)))..))): -28.4 kcal/mol and 43.3 °C.
The matching figures for CGGTCGGAAACGAGGCCG ((((((....)))..))): -23.7 kcal/mol and 41.5 °C.
Turning to CGGTCGGAAACGATCCCG ((((((....)))..))), in series [1], the folding enthalpy is -17.9 kcal/mol. In series [2], the Tm is 34.9 °C.
On to CGGTCGGAAACGATCCG ((((((....))).))), for which the folding enthalpy in series [1] is -43.2 kcal/mol. Moreover, in series [2], the Tm came out at 50.5 °C.
The matching figures for CGGTGCGGAAACGCCCCG (((.(((....))).))): -28.6 kcal/mol and 53.9 °C.
The matching figures for CGTAACCGGAAACGGACG (((..(((....)))))): -15.2 kcal/mol and 34 °C.
In the case of CGTAACGGAAACGTAACG (((.(((....))).))), in series [1], the folding enthalpy was -29.6 kcal/mol. The Tm in series [2] turned out to be 44.8 °C.
Regarding CGTAACGGAAACGTCACG (((.(((....))).))), the folding enthalpy in series [1] is -31.7 kcal/mol. For the same sequence, in series [2], the Tm came out at 41.9 °C.
With CGTAAGAAATTACG (((((....))))), the folding enthalpy in series [1] is -15.7 kcal/mol. In addition, in series [2], the Tm is 38.4 °C.
For the sequence CGTACGGAAACGTAAACG ((((((....)))..))), in series [1], the folding enthalpy is -17.3 kcal/mol. The Tm in series [2] came out at 37.2 °C.
Taken in the same sequence, the figures for CGTACGGAAACGTATACG ((((((....)))..))) were -17.6 kcal/mol and 35.5 °C.
Taken in the same sequence, the figures for CGTACGGAAACGTCCACG ((((((....)))..))) were -12.1 kcal/mol and 30.2 °C.
Take CGTACGGAAACGTGCACG ((((((....)))..))): in series [1], the folding enthalpy is -14.5 kcal/mol. For the same sequence, the Tm in series [2] was determined as 36.2 °C.
The matching figures for CGTAGGCGGAAACGCACG (((..(((....)))))): -15.1 kcal/mol and 42.1 °C.
The matching figures for CGTCAACGGAAACGTACG (((..(((....)))))): -11.4 kcal/mol and 35.6 °C.
The matching figures for CGTCACGGAAACGTTACG (((.(((....))).))): -31.2 kcal/mol and 45.3 °C.
On to CGTCCCGGAAACGGAACG (((.(((....))).))), for which the folding enthalpy in series [1] was -26.3 kcal/mol. In series [2], the Tm came to 47.5 °C.
The matching figures for CGTCCCGGAAACGGTACG (((.(((....))).))): -29.1 kcal/mol and 47.2 °C.
Turning to CGTCCGGAAACGGAGACG ((((((....)))..))), in series [1], the folding enthalpy is -21.4 kcal/mol. For the same sequence, in series [2], the Tm amounted to 45.3 °C.
Turning to CGTCCGGAAACGGCACG ((((((....))).))), in series [1], the folding enthalpy was -22.5 kcal/mol. Further, the Tm in series [2] was 47.6 °C.
On to CGTCGCGGAAACGCCACG (((.(((....))).))), for which the folding enthalpy in series [1] is -33.1 kcal/mol. Further, the Tm in series [2] stood at 45.1 °C.
In the case of CGTCGCGGAAACGCTACG (((.(((....))).))), the folding enthalpy in series [1] is -28.9 kcal/mol. In addition, the Tm in series [2] was 49.3 °C.
Regarding CGTCTCGGAAACGAAACG (((.(((....))).))), the folding enthalpy in series [1] is -32.4 kcal/mol. Further, in series [2], the Tm turned out to be 38.5 °C.
The matching figures for CGTCTGCGGAAACGCACG (((..(((....)))))): -12.2 kcal/mol and 38.7 °C.
The matching figures for CGTGAGAAATCACG (((((....))))): -25.8 kcal/mol and 50.8 °C.
Taken in the same sequence, the figures for CGTGAGCGGAAACGCACG (((..(((....)))))) were -22.2 kcal/mol and 45.9 °C.
Turning to CGTGCCGGAAACGGAACG (((.(((....))).))), the folding enthalpy in series [1] is -37.7 kcal/mol. The Tm in series [2] was 55.9 °C.
The matching figures for CGTGCCGGAAACGGTACG (((.(((....))).))): -32.4 kcal/mol and 60.3 °C.
Taken in the same sequence, the figures for CGTGCGGAAACGCATACG ((((((....)))..))) were -15.4 kcal/mol and 44.9 °C.
Taken in the same sequence, the figures for CGTGCGGAAACGCCAACG ((((((....)))..))) were -19.2 kcal/mol and 39.4 °C.
CGTGCGGAAACGCCGACG ((((((....)))..))): in series [1], the folding enthalpy was -15.6 kcal/mol. For the same sequence, the Tm in series [2] was determined as 44.5 °C.
In the case of CGTGCGGAAACGCGTACG ((((((....)))..))), the folding enthalpy in series [1] was -26.1 kcal/mol. Also, the Tm in series [2] came to 48.6 °C.
Taken in the same sequence, the figures for CGTGCGGAAACGCTCACG ((((((....)))..))) were -18.3 kcal/mol and 39.9 °C.
The matching figures for CGTGCGGAAACGCTGACG ((((((....)))..))): -21.2 kcal/mol and 42.5 °C.
The matching figures for CGTGGCCGGAAACGGACG (((..(((....)))))): -10.8 kcal/mol and 44.2 °C.
Turning to CGTTACGGAAACGTACG (((.(((....)))))), the folding enthalpy in series [1] is -26.3 kcal/mol. For the same sequence, the Tm in series [2] came to 45.4 °C.
The matching figures for CGTTAGAAATAACG (((((....))))): -20.5 kcal/mol and 37 °C.
The matching figures for CGTTCCGGAAACGGCACG (((.(((....))).))): -34.9 kcal/mol and 48.5 °C.
Taken in the same sequence, the figures for CGTTCCGGAAACGGGACG (((.(((....))).))) were -42.9 kcal/mol and 57.6 °C.
Turning to CGTTCCGGAAACGGTACG (((.(((....))).))), in series [1], the folding enthalpy is -31.5 kcal/mol. Moreover, the Tm in series [2] was 50 °C.
The matching figures for CGTTCGAAAGAACG (((((....))))): -30.6 kcal/mol and 58.2 °C.
The matching figures for CGTTCGGAAACGAATACG ((((((....)))..))): -19.2 kcal/mol and 36.7 °C.
Consider CGTTGCCGGAAACGGACG (((..(((....)))))), for which the folding enthalpy in series [1] was -13.3 kcal/mol. Also, in series [2], the Tm amounted to 44.3 °C.
For the sequence CGTTGCGGAAACGCCACG (((.(((....))).))), the folding enthalpy in series [1] is -29.8 kcal/mol. Also, the Tm in series [2] was 49.5 °C.
As for CGTTTACGGAAACGTACG (((..(((....)))))), the folding enthalpy in series [1] was -19.2 kcal/mol. Further, in series [2], the Tm was 40.1 °C.
As for CGTTTCCGGAAACGGACG (((..(((....)))))), the folding enthalpy in series [1] is -17.1 kcal/mol. For the same sequence, the Tm in series [2] worked out at 49.3 °C.
The matching figures for CGTTTCGGAAACGAGACG (((.(((....))).))): -24.9 kcal/mol and 49.1 °C.
Regarding CGTTTCGGAAACGATACG (((.(((....))).))), in series [1], the folding enthalpy is -33.6 kcal/mol. Further, the Tm in series [2] is 45.6 °C.
The matching figures for CTAGGGAAACCTAG (((((....))))): -17.2 kcal/mol and 39.4 °C.
The matching figures for CTCAGGAAACTGAG (((((....))))): -22.6 kcal/mol and 46.3 °C.
The matching figures for CTCCTGAAAAGGAG (((((....))))): -20.3 kcal/mol and 51.2 °C.
For CTGATGAAAATCAG (((((....))))), the folding enthalpy in series [1] is -22 kcal/mol. Besides, the Tm in series [2] was found to be 43.4 °C.
As for CTGCGGAAACGCAG (((((....))))), the folding enthalpy in series [1] was -31.6 kcal/mol. Further, the Tm in series [2] stood at 61.8 °C.
Taken in the same sequence, the figures for CTTACGAAAGTAAG (((((....))))) were -19.3 kcal/mol and 49.2 °C.
For the sequence GAAAAACGAAAGTTCTTC (((.(((....))).))), in series [1], the folding enthalpy was -13.4 kcal/mol. Moreover, the Tm in series [2] is 28.2 °C.
The matching figures for GAAAACCGAAAGGTCTTC (((.(((....))).))): -18.9 kcal/mol and 35.8 °C.
Taken in the same sequence, the figures for GAAAACGAAAGTTGCTTC ((((((....)))..))) were -19.8 kcal/mol and 33.1 °C.
Take GAAAAGCCGAAAGGCTTC (((..(((....)))))): the folding enthalpy in series [1] is -7.3 kcal/mol. Further, the Tm in series [2] was 36.8 °C.
The matching figures for GAAAAGGCGAAAGCCTTC (((..(((....)))))): -9.06 kcal/mol and 38.9 °C.
Taken in the same sequence, the figures for GAAAAGGGAAACCTTTCC (.(((((....))))).) were -13.9 kcal/mol and 27.7 °C.
The matching figures for GAAAATGAAAATTTTC ((((((....)))))): -23.1 kcal/mol and 38.6 °C.
Consider GAAAATGGAAACATTTCC (.(((((....))))).), for which, in series [1], the folding enthalpy is -17 kcal/mol. Also, the Tm in series [2] stood at 28.6 °C.
With GAAACAGAAATGTTTC ((((((....)))))), the folding enthalpy in series [1] was -28.5 kcal/mol. Besides, the Tm in series [2] came out at 45.9 °C.
Taken in the same sequence, the figures for GAAACCCCGAAAGGGTTC (((..(((....)))))) were -14 kcal/mol and 35.7 °C.
The matching figures for GAAACCGAAAGGTGGTTC ((((((....)))..))): -11.8 kcal/mol and 32.3 °C.
Taken in the same sequence, the figures for GAAACCGAAAGGTTCTTC ((((((....)))..))) were -22.5 kcal/mol and 54.4 °C.
For the sequence GAAACCGAAAGGTTTTC ((((((....))).))), the folding enthalpy in series [1] is -17.3 kcal/mol. Moreover, the Tm in series [2] was 50.6 °C.
Taken in the same sequence, the figures for GAAACCGGAAACAGTTTC (((((.(....).))))) were -25 kcal/mol and 30.8 °C.
As to GAAACCGGAAACGATTTC ((((.((....)).)))), the folding enthalpy in series [1] was -28.9 kcal/mol. Moreover, the Tm in series [2] was found to be 34 °C.
The matching figures for GAAACCGGAAACGGTTTC (((((((....))))))): -39 kcal/mol and 65.7 °C.
The matching figures for GAAACGGGAAACTGTTTC (((((.(....).))))): -27.5 kcal/mol and 44.9 °C.
Consider GAAACTGAAAAGTTTC ((((((....)))))), for which the folding enthalpy in series [1] was -31.5 kcal/mol. For the same sequence, in series [2], the Tm worked out at 50.4 °C.
